The subject of data set [1] is Calvarial osteoblast. Put plainly: Induction of osteogenesis in BALB/c mouse calvarial osteoblast cells using PNPP as substrate assessed as increase in ALP activity at 0.1 to 10 nM measured after 48 hrs by spectrophotometry. The data set is classed as functional, cell-based. The conditions noted are these: Calvaria, dose 0.1-10 nM. An outline of the steps: (§1)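 Neonatal BALB/c calvarial osteoblasts, 2 × 10³ cells per well, adhered 24 h, then exposed to compounds (1 pM to 1 μM range) in osteoblast differentiation medium for 48 h. Cells frozen overnight at −80 or −20 °C, thawed at 37 °C to expose ectoenzyme; p-nitrophenyl phosphate added and ALP activity read at 405 nm. Untreated cells as control.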

Data set [2] deals with Calvarial osteoblast. Kind of data set: Cytotoxicity in BALB/c mouse calvarial osteoblast cells at 0.001 to 1000 nM incubated for 48 hrs by MTT assay. Type of data set: toxicity, cell-based, Calvaria. Particulars: 1 µM, dose 0.001-1000 nM. In short, it runs like this: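 Primary calvarial osteoblasts from 1–2 day old BALB/c pups (collagenase/dispase digests, α-MEM with 10% FBS) seeded at 2 × 10³ per well. MTT added for 4 h at 37 °C, formazan dissolved in DMSO, absorbance read at 570 nm.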
In general terms: Tetrazolium assays rely on reduction of a dye to a coloured formazan, in cell work by metabolically active cells.

Data set [3] relates to Calvarial osteoblast. Kind of data set: Induction of cell proliferation of BALB/c mouse calvarial osteoblast cells at 0.001 nM incubated for 48 hrs by MTT assay relative to control. The data set is classed as functional, Calvaria. An outline of the steps:
(§2)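 Primary calvarial osteoblasts from 1–2-day-old neonatal BALB/c pups, released by dispase/collagenase digestion and grown in α-MEM with 10% FBS. Seeded at 2 × 10³ cells per well, treated after 24 h for 48 h in α-MEM with 5% FBS, 10 mM β-glycerophosphate and 50 μg mL⁻¹ ascorbic acid. MTT added for 4 h at 37 °C, formazan dissolved in DMSO, absorbance read at 570 nm versus untreated cells.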

The nature of data set [4]: Induction of osteogenesis in BALB/c mouse MSC cells assessed as increase in mineral nodule formation at 0.1 nM treated for 21 days with compound refreshment for every 48 hrs by Alizarin red S staining based analysis relative to control. The conditions noted are these: time 21 day. Type of data set: functional. In short, it runs like this:
(§3)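 Bone marrow cells were flushed from the long bones of 6–8-week-old BALB/c mice and seeded at 2 × 10⁶ per well. Medium: 10% FBS, 100 nM dexamethasone, 50 μg mL⁻¹ ascorbic acid and 10 mM β-glycerophosphate. Compound and medium were renewed every 48 h for 21 days. Cells were fixed in 4% paraformaldehyde and stained with Alizarin red (pH 4.2). Stain was eluted with 10% cetylpyridinium chloride for 1 h and read at 595 nm versus control.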

The test system of data set [5] is Calvarial osteoblast. Kind of data set: Induction of cell proliferation of BALB/c mouse calvarial osteoblast cells at 0.1 nM incubated for 48 hrs by MTT assay relative to control. Type of data set: functional, Calvaria. An outline of the steps: as §2
Data set [6] can be described thus: Induction of osteogenesis in BALB/c mouse MSC cells assessed as increase in mineral nodule formation at 0.001 nM treated for 21 days with compound refreshment for every 48 hrs by Alizarin red S staining based analysis relative to control. The conditions noted are these: time 21 day. Type of data set: functional. In short, it runs like this: as §3
For data set [7], the system named is Calvarial osteoblast. Kind of data set: Induction of osteogenesis in BALB/c mouse calvarial osteoblast cells using PNPP as substrate assessed as increase in ALP activity at 0.001 to 10 nM measured after 48 hrs by spectrophotometry. Particulars: Calvaria, dose 0.001-10 nM. The data set is classed as functional, cell-based. An outline of the steps: as §1

Activity calls are given as the source filed them. The calls are words filed in the database; no cut-off is given here.

Turning to `CCCCCC(=O)Nc1nc(-c2ccc(Cl)cc2)c(Cl)c(-c2cc(OC)c(OC)cc2OC)n1`, the outcome with Calvarial osteoblast [1] was Active. Moreover, the Activity entry in the data set on Calvarial osteoblast [2] is “Non-Toxic”; with Calvarial osteoblast [3] it was ~18%; in data set [4], ~27%.

Regarding `COc1cc(OC)c(-c2nc(N)nc(-c3ccc(Cl)cc3)c2Cl)cc1OC`, the outcome with Calvarial osteoblast [1] was Active. The Activity with Calvarial osteoblast [5] is given as ~29%; in the data set with Calvarial osteoblast [2], “Non-Toxic”; in data set [4], ~26%.

As for `CCCCCC(=O)Nc1nc(-c2ccc(Br)cc2)cc(-c2cc(OC)c(OC)cc2OC)n1`, the Activity is given as ~24% in data set [6]; ~25% in the data set with Calvarial osteoblast [5]; “Non-Toxic” with Calvarial osteoblast [2]; ~22% with Calvarial osteoblast [3]; ~25% in data set [4]. Besides, the outcome in the data set with Calvarial osteoblast [7] was Active.
